The labels stand for the following.
B1: tRNA (parent)
chain: GUUCCGUUGGCGUAAUGGUAACGCGUCUCCCUCCUAAGGAGAAGACUGCGGGUUCGAGUCCCGUACGGAACG

This sample holds only a part of the variants without activity.

The values below come from the RNAGym collection of RNA variant scans (doi:10.1126/science.aae0568).

Variants of B1 are the subject of the data set. Kind of data set: yeast fitness relative to wild type (ratio to wild type); higher = fitter; tRNA-Arg(CCU), competitive growth, 37 C, YPD. The method in brief:
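The tRNA-Arg(CCU) gene variants were made by chemical synthesis with a 3% per-site mutation rate at 69 sites and inserted at the native genomic locus of Saccharomyces cerevisiae. After pooling, the strains were competed in YPD at 37°C for 24 hours in six parallel replicates. Gene amplicons from the start population and each end population were read by 100-nucleotide paired-end sequencing, and Darwinian fitness relative to wild type was taken from genotype frequency changes. Genotypes needed ≥ 100 starting reads, and estimates < 0.5 were set to 0.5.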
With GUUCCGUUAGCGUAACGGUAACGCGUCUCGCUCGUAAGGGGAAGACUGCGGGUUCGAGUCGCGUACGGGACG [G9A U16C C30G C34G A40G C61G A69G], the yeast fitness was at most 0.5.
As for GUUCCGUUGGCGUAAUGGUAACGCGUGUCCAUCCUAAGGAGAAGACUGCGGGUUCGAGUCCCGUACGGAUCG [C27G C31A A70U], the yeast fitness is at most 0.5.
Take GUUCCGUUGGCGUAAUGGAAAGCCGUCUCGCUCAUAAGGAGAAGACUGCGGGUUCGAGUCCCGUACGGAACG [U19A C22G G23C C30G C34A]: the yeast fitness worked out at 0.519.
On to GUUCCGUUGGCGUAAUGGUAACGCGUCUCCCUCCUAAGCAGAAGACAGCGGGUUCGCGUCCCGUACGGAACG [G39C U47A A57C], for which the yeast fitness is at most 0.5.
Under GUUCCGUUGGCGUAAUCGUAACGCGUCUCCCUCCUAAGGAGAAGACUGUGGGUUCGAGUCCCCUACGGAACG [G17C C49U G63C] stands at most 0.5.
Regarding GUUGCGUUGGUGUAAUGGUAACGCGUCGCCCUCCUAAGGAGAAGCCUGCGGGAUCGAGUCCCCUACGGAACG [C4G C11U U28G A45C U53A G63C], the yeast fitness was 0.559.
In the case of GUUCCGUUGGCGUAAUGGUAACGCGUCUCCCUCCUAACGAGAAGACUGCGGGUUCGAGUUCCGUACGGAACG [G38C C60U] it was 0.571.
In the case of GUUCCGUUGGCGUAAUGGUAACACGUCUCCCUCCUGAGGAGAAGACUGCGGGUUGGAGUCCCGUACGGUACG [G23A A36G C55G A69U] it was 0.567; in that of GUUCCGUUGGCGUAAUGGUAACGCGUCUCCCUCCUAACGAGAAGACUGCGGGUUAGAGUCCCGUACGGAACG [G38C C55A], 0.508.
Regarding GUUCCGUUGGCGUAAUGGUAACGCGUCUCACUCCUAAGGAGAAGACUGCGGGUUCGAGUCCGGUACGGAACG [C30A C62G], the yeast fitness was found to be 0.662.
Consider GUUCCAUUGGCGUAAUGGUAACGUGUCUCCCUCCUAAGGAGAAGACUGCGGGUUCGAGUCCCGUCCGGAACG [G6A C24U A65C], for which the yeast fitness is at most 0.5.
Under GUUCCGUUGGUGUAAUGGUAACGCGUCUCCGUCCUAAGGAGACGACUGCGGGUUCGAGUCCCGUACGGAACG [C11U C31G A43C] stands 0.654; under GUUACGUUGGCGUAAUGGUAACGCGGCUCCCUCCUAAGGAGAACACUGCGGGUUCCAAUCCCGUACGCAACG [C4A U26G G44C G56C G58A G68C], at most 0.5.
In the case of GUUCCGUUGGGGUAAUGGUAACGCGUCUCCCUCCUAAGGAGAAGACUGUGGGUUCGAGUCCCGUACGUAACG [C11G C49U G68U] it was at most 0.5; in that of GUUCCGUUGGCGUCAUGGUAACGCGUCUCCGUCCUAAGGAGAAGACUGCGGGUUCGAGUCCAGUUUGGAACG [A14C C31G C62A A65U C66U], 0.506; in that of GUUCCGUUGGCGUAAUGGUAACGCGUCUCCCUCCUAAGGAGAAGACCGCGGGUUCGAGUCCCGUACGCAACG [U47C G68C], 0.742.
Take GAUGCGUUGGCGUAAUGGUAACGCGUCUCCCUCCUAAGGAGAAGACUGCGGGUUAGAGUCCCGUACGGAACG [U2A C4G C55A]: the yeast fitness came out at 0.57.
With GUUCCGUUGGCGUAAUGGUAUCGCGUCUCCCUCCUCAGGAGAAGACUGCGGGUUCGAGUCCCGUACGGAACG [A21U A36C], the yeast fitness is at most 0.5.
In the case of GUUCCGUUGGCGUAAUGGUAACGCGUCUCCCUGCUAAGGAGAAGACUGCGGAUUCGAGUCCCGUACGGAACG [C33G G52A], the yeast fitness turned out to be 0.582.
Under GUUCCGUUGGCGUAAUGGUAACGCGUCUCCCUCCUAAGGAGAAGCCUGCGGGUUCGCCUCCCGUACGGAACG [A45C A57C G58C] stands 0.602; under GUUCCGUUGGCGUAAUGGUAGCGCGUCUCCCUCCUAAGGAGAAGACUGCGGGUUCGACCCCCAUACGGAACG [A21G G58C U59C G63A], 0.701.
As for GUUCCGAUGGCGUUAUGGUCACGCGUCCCCCUCCUAAGGAGAAGAUUGCGGGUUCGAAUCCCGUACGGAACG [U7A A14U A20C U28C C46U G58A], the yeast fitness is at most 0.5.
Under GUUCCGUUGGCGUAUUGGUAACGUGUCUCCCUCCUAGGGAGAAGACUGCGGGUUCGAGUCCCGUACGGAACG [A15U C24U A37G] stands at most 0.5.
Regarding GUUCCGUUGGCGUAAUAGUAACGCGUCUCCCUCCUAAGGAGAAGACUGCGGGUUCCACUCCCGUACGAAACG [G17A G56C G58C G68A], the yeast fitness was at most 0.5.
On to GUUUCGUUGGCGUAAUGGUAACGCGUCUCACUCCUAAGGAGAAGACUGCGGGUUCGAGUCCCGUACGAAACG [C4U C30A G68A], for which the yeast fitness is 0.786.
For the variant GUUCCGUUGGCGUAAUGAUUACGCGUCUGCCUCCUAUGGAGAAGACUGCGGGUUCGAGUCCCGUACGGAACG [G18A A20U C29G A37U], the yeast fitness was found to be 0.563.
For GUUCCGUUGGCGUAAUGGUAACGCGUCUCCCUCCUAAGGAGAAAAUUGCGGGUUCGAGUCCUGUACGGAACG [G44A C46U C62U], the yeast fitness turned out to be 0.723.
In the case of GUUCCGUGUGCGUAAUGGUAACGCGUCUCACUCCUAAGGAGAAGACUGCGGGUUCGAGUCACGUACGGAACG [U8G G9U C30A C61A] it was 0.539.
On to GUUGCGUUGGCGUAAUGGUAACGCGUCUCCCUCCUAAGGAGAAGACUGCGGGUUCGAGUCCCAUACGGAACG [C4G G63A], for which the yeast fitness amounted to 0.813.
For GUUCCGUUGGCGUAAUGGUAACGCGUCUCCUUCGUAAGGAGAAGACUGCAGGUUCGAGUCCCGUACGGAACG [C31U C34G G50A], the yeast fitness is at most 0.5.
As to GUUCCGUUGGCGUAAGGGUAACGCGUCUCCCUCCUAAGGAGAAGACUGCGGGUUCGAGUCCCGUUCGGAACG [U16G A65U], the yeast fitness is 0.876.
With GUUCCGUUGCCGUAAUGGUAACGCGUCUCCACCCUAAGAAGAAGACUGCGGCUUCGAGUCCCGUACGGAACG [G10C C31A U32C G39A G52C], the yeast fitness was at most 0.5.
GUACCGUUGGCGUAAUGGUAACGGGUCUCCCUCCUAAGGAGAAGACUGCGGGUUCGUGUCCCGUACGGAACG [U3A C24G A57U]: the yeast fitness is at most 0.5.
In the case of GUUCCAUUGGCGUACUGGUAACGCGUCUCCCUCCUCAGGAGUGGACUGCGGGUUGGAGUCUCGUACGGAACG [G6A A15C A36C A42U A43G C55G C61U] it was at most 0.5; in that of GUUCCGUUGGCGAAAUGGUGACGUGUCUCCCUCCUAAGGAGAAGACUGCGGGUUCGAGCCCCGUACGGAACG [U13A A20G C24U U59C], at most 0.5.
Take GUUCCAUUGGCGUAACGGUAACGCGUGUCCCUACUAACGAGGAGACUGCGGGUUCGAGUCCCGUACGGAACG [G6A U16C C27G C33A G38C A42G]: the yeast fitness is at most 0.5.
Under GUUCCGUUGGCGUAAUGGUAACGAGUCUCCCUCCUAAGGAGAAGACUGCGAGUUCGAGUUCCGUACAGAACG [C24A G51A C60U G67A] stands at most 0.5; under GUUAUGUUGGCGUAAUGGUAACGCGUUUCCCUCCUAGGGAGAAGACUGCGGGUUCGAGUCCCGUACGGAACG [C4A C5U C27U A37G], at most 0.5.
